# Assay results collected from several papers.
# Each line is one published result; the experiments were not run side by side.
# Organism: Plasmodium falciparum
# Observed: parasite growth
# Notes: blood stage
Structure (SMILES),technique,strain,concentration,time,quantity,value
Cn1cc2c3c1C(=O)C(NCCc1ccc(O)cc1)=CC3=NCC2,SYBR Green,W2,,,IC50,5010 nM
O=C(/C=C/c1cn(Cc2cn(-c3ccnc4cc(Cl)ccc34)nn2)c2ccccc12)c1ccccc1,SYBR Green,3D7,5 µM,,inhibition,-3.08%
CCOCC(=O)N1CCC[C@H](C(=O)NCc2nc(-c3ccc(C)nc3)cs2)C1,SYBR Green,DD2,,72 h,EC50,5 nM
O=C1c2[nH]cc3c2C(=NCC3)c2c(-c3ccc(O)cc3)c[nH]c21,SYBR Green,W2,,,IC50,4540 nM
CCOCC(=O)N1CCC[C@H](C(=O)NCc2nc(-c3ccccc3)cs2)C1,SYBR Green,DD2,,72 h,EC50,24 nM
O=C(/C=C/c1cn(Cc2cn(-c3ccnc4cc(Cl)ccc34)nn2)c2ccccc12)c1ccccc1Br,SYBR Green,3D7,5 µM,,inhibition,-1.58%
CCOC(=O)C1=C(C)NC2=C(C(=O)CC(c3ccc(Cl)c(OC)c3)C2)C1c1ccccc1Cl (centres unmarked),SYBR Green,3D7,,,EC50,~20 nM
COCC(=O)N1CCC[C@@H](C(=O)NCc2nc(-c3ccccc3)cs2)C1,SYBR Green,DD2,,72 h,EC50,7000 nM
COC(CNC1=CC2=NCCc3c[nH]c(c32)C1=O)c1c[nH]c2ccccc12 (centres unmarked),SYBR Green,DD2,,,IC50,654 nM
COCC(=O)N1CCC[C@H](C(=O)NCc2nc(-c3ccc(OC)cc3)cs2)C1,SYBR Green,DD2,,72 h,EC50,20 nM
CCN(CC)CCCC(C)Nc1ccnc2cc(Cl)ccc12 (centres unmarked),SYBR Green,D6,,72 h,IC50,6.57 nM
O=C(/C=C/c1cn(Cc2cn(-c3ccnc4cc(Cl)ccc34)nn2)c2ccccc12)c1cccs1,SYBR Green,3D7,5 µM,,inhibition,32.1%
COCC(=O)N1CCC[C@H](C(=O)NCc2nc(-c3cccnc3)cs2)C1,SYBR Green,DD2,,72 h,EC50,92 nM
O=C1C(NCCc2c[nH]c3ccccc23)=CC2=NCCc3c[nH]c1c32,SYBR Green,DD2,,,IC50,598 nM
COc1ccccc1C(=O)/C=C/c1cn(Cc2cn(-c3ccnc4cc(Cl)ccc34)nn2)c2ccccc12,SYBR Green,3D7,5 µM,,inhibition,56.8%
O=C1C(NCCc2ccc(O)cc2)=CC2=NCCc3c[nH]c1c32,SYBR Green,W2,,,IC50,476 nM
O=C(/C=C/c1cn(Cc2cn(-c3ccnc4cc(Cl)ccc34)nn2)c2ccccc12)c1ccccc1[N+](=O)[O-],SYBR Green,3D7,10 µM,,inhibition,26.1%
Cc1cc(Nc2ccc(S(F)(F)(F)(F)F)cc2)n2nc(C(C)(F)F)nc2n1,,3D7,,,EC50,8.4 nM
O=C(/C=C/c1cn(Cc2cn(-c3ccnc4cc(Cl)ccc34)nn2)c2ccccc12)c1ccc(Br)cc1,SYBR Green,3D7,10 µM,,inhibition,37.4%
NC1=CC2=NCCc3c[nH]c(c32)C1=O,SYBR Green,DD2,,,IC50,478 nM
